# In ChEMBL document CHEMBL4715736, “Identification of anticancer agents based on the thieno[2,3-b]pyridine and 1H-pyrazole molecular scaffolds” (2016):
# Tested on: MCF7
# Assay: Growth inhibition of human MCF7 cells assessed as cell growth at 0.01 uM incubated for 48 hrs by sulforhodamine B assay relative to control
# Assay type: functional
# Conditions: read-out: Activity
row,Compound,growth at 0.01 µM
1,CCc1ccccc1NC(=O)c1sc2nc3c(cc2c1N)C(=O)CCC3,82%

# Tested on: SK-MEL-28
# Assay: Growth inhibition of human SK-MEL-28 cells assessed as cell growth at 1 uM incubated for 48 hrs by sulforhodamine B assay relative to control
# Assay type: functional
# Conditions: read-out: Activity
row,Compound,growth at 1 µM
1,CCc1ccccc1NC(=O)c1sc2nc3c(cc2c1N)C(=O)CCC3,49%

# Tested on: RXF 393
# Assay: Growth inhibition of human RXF 393 cells assessed as cell growth at 100 uM incubated for 48 hrs by sulforhodamine B assay relative to control
# Assay type: functional
# Conditions: read-out: Activity
row,Compound,growth at 100 µM
1,CCc1ccccc1NC(=O)c1sc2nc3c(cc2c1N)C(=O)CCC3,-41%

# Tested on: HCT-15
# Assay: Growth inhibition of human HCT-15 cells assessed as cell growth at 0.01 uM incubated for 48 hrs by sulforhodamine B assay relative to control
# Assay type: functional
# Conditions: read-out: Activity
row,Compound,growth at 0.01 µM
1,CCc1ccccc1NC(=O)c1sc2nc3c(cc2c1N)C(=O)CCC3,93%

# Tested on: COLO 205
# Assay: Growth inhibition of human COLO 205 cells assessed as cell growth at 0.1 uM incubated for 48 hrs by sulforhodamine B assay relative to control
# Assay type: functional
# Conditions: read-out: Activity
# Summary of the method: (§1)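 NCI Developmental Therapeutics Program NCI60 panel. Compounds that were active in the 10 µM one-dose screen went on to dose–response testing. Growth at each concentration is expressed relative to untreated control (100%). GI50 (concentration giving 50% of maximal inhibition of proliferation) and TGI (concentration giving total growth inhibition) were derived from the curves.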
row,Compound,growth at 0.1 µM
1,CCc1ccccc1NC(=O)c1sc2nc3c(cc2c1N)C(=O)CCC3,98%

# Tested on: OVCAR-4
# Assay: Growth inhibition of human OVCAR-4 cells assessed as cell growth at 0.1 uM incubated for 48 hrs by sulforhodamine B assay relative to control
# Assay type: functional
# Conditions: read-out: Activity
row,Compound,growth at 0.1 µM
1,CCc1ccccc1NC(=O)c1sc2nc3c(cc2c1N)C(=O)CCC3,88%

# Tested on: Malme-3M
# Assay: Growth inhibition of human Malme-3M cells assessed as cell growth at 1 uM incubated for 48 hrs by sulforhodamine B assay relative to control
# Assay type: functional
# Conditions: read-out: Activity
row,Compound,growth at 1 µM
1,CCc1ccccc1NC(=O)c1sc2nc3c(cc2c1N)C(=O)CCC3,50%

# Tested on: U-251
# Assay: Growth inhibition of human U-251 cells assessed as cell growth at 0.01 uM incubated for 48 hrs by sulforhodamine B assay relative to control
# Assay type: functional
# Conditions: read-out: Activity
row,Compound,growth at 0.01 µM
1,CCc1ccccc1NC(=O)c1sc2nc3c(cc2c1N)C(=O)CCC3,96%

# Tested on: BT-549
# Assay: Growth inhibition of human BT-549 cells incubated for 48 hrs by sulforhodamine B assay
# Assay type: functional
# Conditions: not given
# Summary of the method: as §1
Compound,GI50,TGI
CCc1ccccc1NC(=O)c1sc2nc3c(cc2c1N)C(=O)CCC3,27.4 µM,> 100 µM

# Same assay, conditions: read-out: LC50 (the source's name)
row,Compound,CC50
1,CCc1ccccc1NC(=O)c1sc2nc3c(cc2c1N)C(=O)CCC3,> 100 µM

# Tested on: HT-29
# Assay: Growth inhibition of human HT-29 cells assessed as cell growth at 0.1 uM incubated for 48 hrs by sulforhodamine B assay relative to control
# Assay type: functional
# Conditions: read-out: Activity
row,Compound,growth at 0.1 µM
1,CCc1ccccc1NC(=O)c1sc2nc3c(cc2c1N)C(=O)CCC3,100%

# Tested on: IGROV-1
# Assay: Growth inhibition of human IGROV-1 cells assessed as cell growth at 0.01 uM incubated for 48 hrs by sulforhodamine B assay relative to control
# Assay type: functional
# Conditions: read-out: Activity
row,Compound,growth at 0.01 µM
1,CCc1ccccc1NC(=O)c1sc2nc3c(cc2c1N)C(=O)CCC3,108%

# Tested on: HCT-15
# Assay: Growth inhibition of human HCT-15 cells assessed as cell growth at 100 uM incubated for 48 hrs by sulforhodamine B assay relative to control
# Assay type: functional
# Conditions: read-out: Activity
row,Compound,growth at 100 µM
1,CCc1ccccc1NC(=O)c1sc2nc3c(cc2c1N)C(=O)CCC3,19%

# Tested on: OVCAR-5
# Assay: Growth inhibition of human OVCAR-5 cells assessed as cell growth at 1 uM incubated for 48 hrs by sulforhodamine B assay relative to control
# Assay type: functional
# Conditions: read-out: Activity
row,Compound,growth at 1 µM
1,CCc1ccccc1NC(=O)c1sc2nc3c(cc2c1N)C(=O)CCC3,50%

# Tested on: MOLT-4
# Assay: Growth inhibition of human MOLT-4 cells assessed as cell growth at 0.1 uM incubated for 48 hrs by sulforhodamine B assay relative to control
# Assay type: functional
# Conditions: read-out: Activity
row,Compound,growth at 0.1 µM
1,CCc1ccccc1NC(=O)c1sc2nc3c(cc2c1N)C(=O)CCC3,103%

# Tested on: SNB-75
# Assay: Growth inhibition of human SNB-75 cells assessed as cell growth at 1 uM incubated for 48 hrs by sulforhodamine B assay relative to control
# Assay type: functional
# Conditions: read-out: Activity
row,Compound,growth at 1 µM
1,CCc1ccccc1NC(=O)c1sc2nc3c(cc2c1N)C(=O)CCC3,-8%

# Tested on: NCI-H322M
# Assay: Growth inhibition of human NCI-H322M cells assessed as cell growth at 0.1 uM incubated for 48 hrs by sulforhodamine B assay relative to control
# Assay type: functional
# Conditions: read-out: Activity
row,Compound,growth at 0.1 µM
1,CCc1ccccc1NC(=O)c1sc2nc3c(cc2c1N)C(=O)CCC3,99%

# Tested on: OVCAR-8
# Assay: Growth inhibition of human OVCAR-8 cells assessed as cell growth at 100 uM incubated for 48 hrs by sulforhodamine B assay relative to control
# Assay type: functional
# Conditions: read-out: Activity
row,Compound,growth at 100 µM
1,CCc1ccccc1NC(=O)c1sc2nc3c(cc2c1N)C(=O)CCC3,10%

# Tested on: NCI/ADR-RES
# Assay: Growth inhibition of human NCI/ADR-RES cells assessed as cell growth at 0.01 uM incubated for 48 hrs by sulforhodamine B assay relative to control
# Assay type: functional
# Conditions: read-out: Activity
row,Compound,growth at 0.01 µM
1,CCc1ccccc1NC(=O)c1sc2nc3c(cc2c1N)C(=O)CCC3,102%

# Tested on: KM12
# Assay: Growth inhibition of human KM12 cells assessed as cell growth at 100 uM incubated for 48 hrs by sulforhodamine B assay relative to control
# Assay type: functional
# Conditions: read-out: Activity
row,Compound,growth at 100 µM
1,CCc1ccccc1NC(=O)c1sc2nc3c(cc2c1N)C(=O)CCC3,13%

# Tested on: KM12
# Assay: Growth inhibition of human KM12 cells assessed as cell growth at 0.01 uM incubated for 48 hrs by sulforhodamine B assay relative to control
# Assay type: functional
# Conditions: read-out: Activity
row,Compound,growth at 0.01 µM
1,CCc1ccccc1NC(=O)c1sc2nc3c(cc2c1N)C(=O)CCC3,100%

# Tested on: OVCAR-8
# Assay: Growth inhibition of human OVCAR-8 cells assessed as cell growth at 0.01 uM incubated for 48 hrs by sulforhodamine B assay relative to control
# Assay type: functional
# Conditions: read-out: Activity
row,Compound,growth at 0.01 µM
1,CCc1ccccc1NC(=O)c1sc2nc3c(cc2c1N)C(=O)CCC3,98%

# Tested on: 786-0
# Assay: Growth inhibition of human 786-0 cells incubated for 48 hrs by sulforhodamine B assay
# Assay type: functional
# Conditions: not given
# Summary of the method: as §1
Compound,GI50,TGI
CCc1ccccc1NC(=O)c1sc2nc3c(cc2c1N)C(=O)CCC3,0.578 µM,≥ 100 µM

# Same assay, conditions: read-out: LC50 (the source's name)
row,Compound,CC50
1,CCc1ccccc1NC(=O)c1sc2nc3c(cc2c1N)C(=O)CCC3,> 100 µM

# Tested on: NCI-H226
# Assay: Growth inhibition of human NCI-H226 cells assessed as cell growth at 100 uM incubated for 48 hrs by sulforhodamine B assay relative to control
# Assay type: functional
# Conditions: read-out: Activity
row,Compound,growth at 100 µM
1,CCc1ccccc1NC(=O)c1sc2nc3c(cc2c1N)C(=O)CCC3,18%

# Tested on: SW-620
# Assay: Growth inhibition of human SW-620 cells assessed as cell growth at 1 uM incubated for 48 hrs by sulforhodamine B assay relative to control
# Assay type: functional
# Conditions: read-out: Activity
row,Compound,growth at 1 µM
1,CCc1ccccc1NC(=O)c1sc2nc3c(cc2c1N)C(=O)CCC3,18%

# Tested on: SN12C
# Assay: Growth inhibition of human SN12C cells assessed as cell growth at 0.01 uM incubated for 48 hrs by sulforhodamine B assay relative to control
# Assay type: functional
# Conditions: read-out: Activity
row,Compound,growth at 0.01 µM
1,CCc1ccccc1NC(=O)c1sc2nc3c(cc2c1N)C(=O)CCC3,94%

# Tested on: HCC 2998
# Assay: Growth inhibition of human HCC 2998 cells assessed as cell growth at 0.01 uM incubated for 48 hrs by sulforhodamine B assay relative to control
# Assay type: functional
# Conditions: read-out: Activity
# Summary of the method: as §1
row,Compound,growth at 0.01 µM
1,CCc1ccccc1NC(=O)c1sc2nc3c(cc2c1N)C(=O)CCC3,100%

# Tested on: T47D
# Assay: Growth inhibition of human T47D cells assessed as cell growth at 100 uM incubated for 48 hrs by sulforhodamine B assay relative to control
# Assay type: functional
# Conditions: read-out: Activity
row,Compound,growth at 100 µM
1,CCc1ccccc1NC(=O)c1sc2nc3c(cc2c1N)C(=O)CCC3,-5%

# Tested on: CCRF-CEM
# Assay: Growth inhibition of human CCRF-CEM cells assessed as cell growth at 1 uM incubated for 48 hrs by sulforhodamine B assay relative to control
# Assay type: functional
# Conditions: read-out: Activity
# Summary of the method: as §1
row,Compound,growth at 1 µM
1,CCc1ccccc1NC(=O)c1sc2nc3c(cc2c1N)C(=O)CCC3,8%

# Tested on: SF-539
# Assay: Growth inhibition of human SF-539 cells assessed as cell growth at 0.01 uM incubated for 48 hrs by sulforhodamine B assay relative to control
# Assay type: functional
# Conditions: read-out: Activity
row,Compound,growth at 0.01 µM
1,CCc1ccccc1NC(=O)c1sc2nc3c(cc2c1N)C(=O)CCC3,92%

# Tested on: DU-145
# Assay: Growth inhibition of human DU-145 cells assessed as cell growth at 100 uM incubated for 48 hrs by sulforhodamine B assay relative to control
# Assay type: functional
# Conditions: read-out: Activity
# Summary of the method: as §1
row,Compound,growth at 100 µM
1,CCc1ccccc1NC(=O)c1sc2nc3c(cc2c1N)C(=O)CCC3,2%

# Tested on: OVCAR-3
# Assay: Growth inhibition of human OVCAR-3 cells incubated for 48 hrs by sulforhodamine B assay
# Assay type: functional
# Conditions: not given
# Summary of the method: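 NCI DTP 60-line human tumour panel. Dose-response curves were run only for ligands active in the initial 10 µM screen. GI50 (concentration giving 50% of maximal inhibition of proliferation) and TGI (concentration giving total growth inhibition) were derived from these curves.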
Compound,GI50,TGI
CCc1ccccc1NC(=O)c1sc2nc3c(cc2c1N)C(=O)CCC3,0.367 µM,15.8 µM

# Same assay, conditions: read-out: LC50 (the source's name)
row,Compound,CC50
1,CCc1ccccc1NC(=O)c1sc2nc3c(cc2c1N)C(=O)CCC3,> 100 µM

# Tested on: KM12
# Assay: Growth inhibition of human KM12 cells assessed as cell growth at 0.1 uM incubated for 48 hrs by sulforhodamine B assay relative to control
# Assay type: functional
# Conditions: read-out: Activity
row,Compound,growth at 0.1 µM
1,CCc1ccccc1NC(=O)c1sc2nc3c(cc2c1N)C(=O)CCC3,92%

# Tested on: SK-MEL-5
# Assay: Growth inhibition of human SK-MEL-5 cells assessed as cell growth at 1 uM incubated for 48 hrs by sulforhodamine B assay relative to control
# Assay type: functional
# Conditions: read-out: Activity
row,Compound,growth at 1 µM
1,CCc1ccccc1NC(=O)c1sc2nc3c(cc2c1N)C(=O)CCC3,11%

# Tested on: DU-145
# Assay: Growth inhibition of human DU-145 cells assessed as cell growth at 1 uM incubated for 48 hrs by sulforhodamine B assay relative to control
# Assay type: functional
# Conditions: read-out: Activity
# Summary of the method: as §1
row,Compound,growth at 1 µM
1,CCc1ccccc1NC(=O)c1sc2nc3c(cc2c1N)C(=O)CCC3,27%

# Tested on: SW-620
# Assay: Growth inhibition of human SW-620 cells assessed as cell growth at 100 uM incubated for 48 hrs by sulforhodamine B assay relative to control
# Assay type: functional
# Conditions: read-out: Activity
row,Compound,growth at 100 µM
1,CCc1ccccc1NC(=O)c1sc2nc3c(cc2c1N)C(=O)CCC3,12%
